PLCb3 inh – human PLC-beta3 inhibitors, primary screen, biochemical, fluorescence | Purified PLC-beta3, fluorogenic substrate | AID 720704, 2013 | 1-phosphatidylinositol 4,5-bisphosphate phosphodiesterase beta-3 (Homo sapiens), Q01970 | 370,000 compounds, 0.18% hits | inhibition, % at 12.2 µM; in the data active means inhibition above about 11%;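 further: 0% = median of compound wells on plate and 100% = full blocker control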
DDE Tn7 FP inh – inhibitors of Tn7 peptide binding to fibrin DD(E), primary screen, biochemical, fluorescence polarization, human fibrin, Tn7 probe. Fibrinogen beta chain (Homo sapiens), P02675. FP displacement of FITC-Tn7 peptide from fibrin DD(E); 0% = median of compound wells per plate. inhibition, % at 8.3 µM. 370,000 compounds, 0.13% hits;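 active means inhibition above the mean of compounds falling within the control limits plus 3 SD of them, cut at about 14% in these data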;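 further: 0% = plate median of compound wells and 100% = 10 µM Aha-Tn7 peptide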
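Test system – human fibrin DD(E) · Times – 10 min preincubation, 3 h with tracer, room temperature · Detection – fluorescence polarization of the labelled Tn7 tracer · Measure – percent inhibition normalized to high-control wells · Benchmarks – high control wells with 10 µM unlabelled Aha-Tn7 peptide (full inhibition) · Repeats – singlicate testing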
DDE Tn6 FP inh – inhibitors of Tn6 peptide binding to fibrin DD(E), primary screen, biochemical, fluorescence polarization, human fibrin, Tn6 probe. Fibrinogen beta chain (Homo sapiens), P02675. Fibrin DD(E) TRITC-Tn6 fluorescence polarization displacement. inhibition, % at 8.3 µM. 370,000 compounds, 0.21% hits. AID 720509, 2013;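 active means inhibition above a per-campaign cutoff: mean of compounds within control limits plus 3 SD, cut at about 15% in these data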;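 further: 0% = median of all compound wells on the plate and 100% = blocking peptide control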
NRP1-CendR mod – modulators of CendR peptide binding to NRP-1, primary screen, biochemical, fluorescence polarization, uHTS | AID 602438, 2012 | 360,000 compounds, 0.85% hits | FAM-RPARPAR peptide binding to NRP-1 | inhibition, % at 25 µM;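 active means inhibition or corrected inhibition above about 18%, plus a signal ratio from 0.5 to 1.5, limit read from the data, passing the limit was not always enough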
PLC-gamma1 inh – PLC-gamma1 enzyme inhibitors, primary screen, biochemical, fluorescence, purified enzyme | fluorogenic substrate | 1-phosphatidylinositol 4,5-bisphosphate phosphodiesterase gamma-1 (Homo sapiens), P19174 | 370,000 compounds, 0.84% hits | inhibition, % at 12.2 µM; in the data active means inhibition above about 9.5%
proKLK7 act – proKLK7 zymogen activators, primary screen, biochemical, fluorescence intensity; activation, % at 7 µM; 370,000 compounds, 0.9% hits; Kallikrein-7 (Homo sapiens), P49862; purified proKLK7, EDANS-DABCYL substrate fluorescence; 100% is mature enzyme control, 0% vehicle; AID 652039, 2013;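 active means activation above the mean of all tested compounds plus 3 SD, computed per campaign excluding outliers beyond control limits, cut at about 13% in these data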
KLK7 act conf – proKLK7 zymogen activators, confirmation, biochemical, fluorescence intensity, triplicate | shares compounds with proKLK7 act | purified proKLK7, EDANS-DABCYL substrate fluorescence; scaled: vehicle 0, mature enzyme 100 | activation, % at 7 µM | 3,200 compounds, 68% hits | AID 686949, 2013;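 active means activation, as change over the incubation, above the mean of all tested compounds plus 3 SD, cut at about 13% in these data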
EDANS interfere – EDANS-DABCYL substrate optical interference, artefact control for kallikrein-7 zymogen activator project, biochemical, fluorescence intensity, high throughput | 3,200 compounds, 80% hits | activation, % at 7 µM | no enzyme, 4 h; solvent 0%, active enzyme control 100% | AID 686952, 2013 | shares compounds with proKLK7 act;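 active means activation above the all-compound mean plus 3 SD, ignoring values outside control-based bounds, cut at about 4.8% in these data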;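 further: value is the 4 h activation minus the activation read at time zero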
K7 EDANS ctr – counter-screen for kallikrein-7 activators: EDANS-DABCYL interference, dose response; shares compounds with proKLK7 act; EDANS-DABCYL peptide fluorescence interference, no enzyme; EC50, µM; 250 compounds, 20% hits;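 active means compounds that raise the fluorescence signal in this interference counterscreen, with EC50 at or below 10 µM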;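 further: intact quenched peptide substrate alone read at 355 nm excitation and 520 nm emission; signal is fluorescence gain from T0 to T4 after four hours at room temperature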
An asterisk follows results filed as active; i = inactive; x = not tested or not shown. Sampled rows, rich in hits. Any-hit rate of the full collection: about 3%.

SMILES | PLCb3 inh | DDE Tn7 FP inh | DDE Tn6 FP inh | NRP1-CendR mod | PLC-gamma1 inh | proKLK7 act | KLK7 act conf | EDANS interfere | others
O=C(NCc1nnc(SCC(=O)N2CCCCC2)o1)c1c(F)cccc1F | -6.2 | 1.2 | 3.4 | -1.1 | 4.3 | -0.1 | x | x
CCOC(=O)c1nc2nc(-c3cccs3)cc(C(F)(F)F)n2n1 | -368.6 | -3.0 | 10.2 | 6.8 | -341.7 | 61.6* | 65.1* | 61.5*
N#CCC[C@@H]1CC[C@]2(CCCN(C(=O)C3CCCCC3)C2)O1 | 1.1 | 1.1 | -1.3 | x | -3.5 | -0.1 | x | x
C=CCn1c(SCC(=O)NC2CC2)nc2sc(CC)cc2c1=O | -3.8 | -1.3 | 1.0 | 3.2 | -0.3 | -0.3 | x | x
COC(=O)[C@]12C[C@H](CC(=O)NCCCCc3ccccc3)C(=O)N(CCc3ccc(OC)c(OC)c3)C1=C[C@H](C(C)C)O[C@@H]2C1CC1 | 4.5 | -6.9 | 5.3 | x | 0.9 | 0.3 | x | x
Nc1cccc2c1C(=O)N(C(=O)c1cccc(S(=O)(=O)N3CCCC3)c1)C2=O | i | 0.4 | -0.1 | -5.8 | i | 32.0* | 189.6* | 196.0*
Cc1cc(NCCCN2CCOCC2)n2c(nc3ccccc32)c1C#N | i | 11.2 | -5.2 | -12.9 | i | 30.8* | 66.4* | 64.0*
O=C(C[C@@H]1C/C=C/CC[C@H](Cc2ccc(F)cc2)C(=O)O[C@H](c2ccccc2)CNC1=O)NCCO | 1.2 | -1.4 | -1.4 | 7.1 | 0.2 | -0.4 | x | x
COC(=O)C[C@H]1CC[C@H]2[C@H](COc3ccc(NC(=O)C4CCOCC4)cc3C(=O)N2C)O1 | 3.2 | 0.9 | -6.0 | x | 6.5 | -0.3 | x | x
Cc1cc(=O)oc2c(CN3CCCCC3)c(O)c(Cl)cc12 | i | -5.0 | -7.4 | -1.8 | i | 61.4* | 61.3* | 59.5*
COc1cc(NC(=O)c2c(F)cccc2F)c(Cl)cc1Cl | -0.8 | 4.5 | 3.0 | 5.0 | -1.9 | 20.8* | 28.2* | 27.1*
Cc1ccc2nc(NC(=O)c3ccc4ncsc4c3)sc2c1 | -113.5 | 6.9 | 5.6 | -2.2 | -81.8 | 14.5* | 14.7* | 6.8* | K7 EDANS ctr=i
COc1ccc(-c2cc(C(=O)OCC(=O)N3CCOCC3)c3ccccc3n2)cc1 | i | 6.9 | -3.0 | 0.6 | i | 59.1* | 144.1* | 141.2*
O=S(=O)(c1cccc(-c2cn3cccnc3n2)c1)N1CCOCC1 | i | -2.9 | -1.1 | -2.2 | i | 30.2* | 70.9* | 66.7*
CN(C)CCNS(=O)(=O)c1ccc2c3c(cccc13)C(=O)N2 | i | 6.4 | 8.1 | 4.0 | i | 154.8* | 67.8* | 57.3* | K7 EDANS ctr=2.09*
COCCN(CCOC)S(=O)(=O)c1ccc(C(=O)Nc2sc3c(c2C(N)=O)CCCCC3)cc1 | -10.1 | 0.8 | 6.8 | 3.2 | -6.3 | 19.4* | 4.1 | 21.2*
Cc1cccc(NS(=O)(=O)c2ccc(NS(=O)(=O)c3cccs3)cc2)c1 | -6.5 | -0.5 | -6.7 | -13.5 | -2.8 | -0.1 | x | x
NC(=O)Cn1cc(/C=N\NS(=O)(=O)c2ccc(Cl)cc2)c2ccccc21 | -5.7 | 0.3 | -1.5 | 10.2 | 1.2 | -0.2 | x | x

Screens: PubChem, several laboratories
